Data as given in ChEMBL document CHEMBL4184148 (Bioorg Med Chem Lett, 2017).

How the values were obtained:
[1] = tested on: Mast/stem cell growth factor receptor Kit (Homo sapiens), P10721 [D816H]; experiment: Binding affinity to human partial length KIT D816H mutant (I571 to D952 residues) expressed in HEK293 cells at 1 uM by Kinomescan method relative to control; assay type: cell-based
[2] = molecular target: Serine/threonine-protein kinase Chk2 (Homo sapiens) (UniProt O96017); experiment: Binding affinity to wild-type human partial length CHEK2 (S253 to E574 residues) expressed in Escherichia coli BL21 at 1 uM by Kinomescan method relative to control
[3] = molecular target: Serine/threonine-protein kinase Nek1 (Homo sapiens) (UniProt Q96PY6); experiment: Binding affinity to wild-type human partial length NEK1 (M1 to K278 residues) expressed in Escherichia coli BL21 at 1 uM by Kinomescan method relative to control
[4] = molecular target: Mitogen-activated protein kinase 14 (Homo sapiens) (UniProt Q16539); experiment: Binding affinity to wild-type human full length p38-alpha (M1 to S360 residues) expressed in Escherichia coli BL21 at 1 uM by Kinomescan method relative to control
In short: (§1)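 Kinome-wide competition binding panel run by an outside provider, with each compound tested at a single concentration. Activity is read against the kinase panel.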

[5] = tested on: Tyrosine-protein kinase ABL1 (Homo sapiens), P00519 [F317I]; experiment: Binding affinity to human phosphorylated ABL1 F317I mutant (S229 to K512 residues) expressed in HEK293 cells at 1 uM by Kinomescan method relative to control; assay type: cell-based
[6] = tested on: ALK tyrosine kinase receptor (Homo sapiens), Q9UM73 [C1156Y]; experiment: Binding affinity to wild-type human partial length ALK C1156Y mutant (I1088 to E1409 residues) expressed in HEK293 cells at 1 uM by Kinomescan method relative to control; assay type: cell-based
[7] = molecular target: Serine/threonine-protein kinase pim-2 (Homo sapiens) (UniProt Q9P1W9); experiment: Binding affinity to wild-type human partial length PIM2 (M1 to E291 residues) expressed in Escherichia coli BL21 at 1 uM by Kinomescan method relative to control
[8] = molecular target: Aurora kinase A (Homo sapiens) (UniProt O14965); experiment: Binding affinity to wild-type human partial length AURKA (E122 to K401 residues) expressed in HEK293 cells at 1 uM by Kinomescan method relative to control; assay type: cell-based; in short: as §1
[9] = molecular target: Cyclin-dependent kinase-like 1 (Homo sapiens) (UniProt Q00532); experiment: Binding affinity to wild-type human full length CDKL1 (M1 to I358 residues) expressed in HEK293 cells at 1 uM by Kinomescan method relative to control; assay type: cell-based
In short: (§2)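 Run as one kinome-wide competition binding panel with each compound at a single fixed concentration. Results were plotted as a kinome-wide selectivity map.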

[10] = molecular target: Calcium/calmodulin-dependent protein kinase type II subunit alpha (Homo sapiens) (UniProt Q9UQM7); experiment: Binding affinity to wild-type human partial length CAMK2A (M1 to K328 residues) expressed in Escherichia coli BL21 at 1 uM by Kinomescan method relative to control
[11] = molecular target: Non-receptor tyrosine-protein kinase TYK2 (Homo sapiens) (UniProt P29597); experiment: Binding affinity to wild-type human partial length TYK2 JH2 pseudokinase domain (G556 to D888 residues) expressed in HEK293 cells at 1 uM by Kinomescan method relative to control; assay type: cell-based
[12] = molecular target: Mitogen-activated protein kinase 10 (Homo sapiens) (UniProt P53779); experiment: Binding affinity to wild-type human partial length JNK3 (V28 to Q422 residues) expressed in HEK293 cells at 1 uM by Kinomescan method relative to control; assay type: cell-based
[13] = molecular target: Myosin light chain kinase, smooth muscle (Homo sapiens) (UniProt Q15746); experiment: Binding affinity to wild-type human full length MYLK (M854 to E1845 residues) expressed in HEK293 cells at 1 uM by Kinomescan method relative to control; assay type: cell-based; in short: as §2
[14] = molecular target: Serine/threonine-protein kinase RIO1 (Homo sapiens) (UniProt Q9BRS2); experiment: Binding affinity to wild-type human full length RIOK1 (M1 to K568 residues) expressed in Escherichia coli BL21 at 1 uM by Kinomescan method relative to control
[15] = molecular target: NUAK family SNF1-like kinase 1 (Homo sapiens) (UniProt O60285); experiment: Binding affinity to wild-type human partial length ARK5 (E25 to I332 residues) expressed in Escherichia coli BL21 at 1 uM by Kinomescan method relative to control; in short: as §1
[16] = molecular target: Serine/threonine-protein kinase PLK1 (Homo sapiens) (UniProt P53350); experiment: Binding affinity to wild-type human partial length PLK1 (A33 to F325 residues) expressed in HEK293 cells at 1 uM by Kinomescan method relative to control; assay type: cell-based
[17] = molecular target: Rhodopsin kinase GRK1 (Homo sapiens) (UniProt Q15835); experiment: Binding affinity to wild-type human full length GRK1 (M1 to S563 residues) expressed in HEK293 cells at 1 uM by Kinomescan method relative to control; assay type: cell-based; in short: as §2
[18] = molecular target: Mitogen-activated protein kinase kinase kinase kinase 5 (Homo sapiens) (UniProt Q9Y4K4); experiment: Binding affinity to wild-type human partial length MAP4K5 (M1 to P297 residues) expressed in Escherichia coli BL21 at 1 uM by Kinomescan method relative to control
[19] = molecular target: Serine/threonine-protein kinase NIM1 (Homo sapiens) (UniProt Q8IY84); experiment: Binding affinity to wild-type human partial length NIM1 (Q44 to N355 residues) expressed in HEK293 cells at 1 uM by Kinomescan method relative to control; assay type: cell-based
[20] = molecular target: Dual specificity mitogen-activated protein kinase kinase 6 (Homo sapiens) (UniProt P52564); experiment: Binding affinity to wild-type human partial length MEK6 (K36 to D334 residues) expressed in Escherichia coli BL21 at 1 uM by Kinomescan method relative to control
[21] = molecular target: NT-3 growth factor receptor (Homo sapiens) (UniProt Q16288); experiment: Binding affinity to wild-type human partial length TRKC (Q531 to G825 residues) expressed in HEK293 cells at 1 uM by Kinomescan method relative to control; assay type: cell-based
[22] = tested on: Proto-oncogene tyrosine-protein kinase receptor Ret (Homo sapiens), P07949 [M918T]; experiment: Binding affinity to human partial length RET M918T mutant (E713 to D1014 residues) expressed in Escherichia coli BL21 at 1 uM by Kinomescan method relative to control
[23] = tested on: Receptor-type tyrosine-protein kinase FLT3 (Homo sapiens), P36888 [UNDEFINED MUTATION]; experiment: Binding affinity to human partial length FLT3 ITD mutant expressed in Escherichia coli BL21 at 1 uM by Kinomescan method relative to control
[24] = molecular target: 1-phosphatidylinositol 3-phosphate 5-kinase (Homo sapiens) (UniProt Q9Y2I7); experiment: Binding affinity to wild-type human partial length PIKFYVE (F1512 to C2098 residues) expressed in HEK293 cells at 1 uM by Kinomescan method relative to control; assay type: cell-based
[25] = molecular target: Receptor-interacting serine/threonine-protein kinase 1 (Homo sapiens) (UniProt Q13546); experiment: Binding affinity to wild-type human partial length RIPK1 (M1 to K305 residues) expressed in Escherichia coli BL21 at 1 uM by Kinomescan method relative to control

Chain of Serine/threonine-protein kinase Nek1 (Homo sapiens) (Q96PY6 whole entry, the tested form may be a part): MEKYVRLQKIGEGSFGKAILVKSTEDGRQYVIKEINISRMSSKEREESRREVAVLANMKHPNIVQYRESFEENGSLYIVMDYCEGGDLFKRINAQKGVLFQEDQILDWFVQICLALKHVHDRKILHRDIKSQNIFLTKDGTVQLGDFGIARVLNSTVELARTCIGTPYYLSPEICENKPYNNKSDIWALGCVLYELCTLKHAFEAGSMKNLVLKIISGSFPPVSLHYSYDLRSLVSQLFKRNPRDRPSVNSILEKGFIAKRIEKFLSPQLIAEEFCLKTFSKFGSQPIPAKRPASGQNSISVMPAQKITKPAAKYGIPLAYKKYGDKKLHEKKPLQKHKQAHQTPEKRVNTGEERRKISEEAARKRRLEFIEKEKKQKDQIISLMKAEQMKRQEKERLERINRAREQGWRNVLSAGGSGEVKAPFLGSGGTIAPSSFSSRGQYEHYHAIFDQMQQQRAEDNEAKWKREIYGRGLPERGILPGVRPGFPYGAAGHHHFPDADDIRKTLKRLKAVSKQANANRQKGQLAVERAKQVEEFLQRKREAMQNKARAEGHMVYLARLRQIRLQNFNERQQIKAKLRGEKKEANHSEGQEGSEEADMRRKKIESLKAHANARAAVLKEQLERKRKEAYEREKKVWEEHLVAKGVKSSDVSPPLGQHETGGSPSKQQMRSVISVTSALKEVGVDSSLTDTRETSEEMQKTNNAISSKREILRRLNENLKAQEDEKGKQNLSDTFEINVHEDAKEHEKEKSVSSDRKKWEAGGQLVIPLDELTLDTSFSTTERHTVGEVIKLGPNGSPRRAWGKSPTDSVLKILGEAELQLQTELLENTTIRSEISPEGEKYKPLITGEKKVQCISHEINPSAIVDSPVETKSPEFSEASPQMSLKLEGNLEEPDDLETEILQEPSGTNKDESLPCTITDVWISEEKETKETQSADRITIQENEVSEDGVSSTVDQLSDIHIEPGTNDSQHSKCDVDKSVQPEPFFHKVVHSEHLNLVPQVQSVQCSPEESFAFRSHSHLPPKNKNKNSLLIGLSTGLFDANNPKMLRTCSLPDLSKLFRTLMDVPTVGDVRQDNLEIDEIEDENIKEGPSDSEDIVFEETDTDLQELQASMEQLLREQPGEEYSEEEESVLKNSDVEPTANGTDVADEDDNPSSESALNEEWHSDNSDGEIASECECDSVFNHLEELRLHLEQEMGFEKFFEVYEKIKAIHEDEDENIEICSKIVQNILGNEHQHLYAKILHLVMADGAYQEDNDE
Chain of Mast/stem cell growth factor receptor Kit (Homo sapiens), P10721 [D816H] (P10721 whole entry D816H, the tested form may be a part): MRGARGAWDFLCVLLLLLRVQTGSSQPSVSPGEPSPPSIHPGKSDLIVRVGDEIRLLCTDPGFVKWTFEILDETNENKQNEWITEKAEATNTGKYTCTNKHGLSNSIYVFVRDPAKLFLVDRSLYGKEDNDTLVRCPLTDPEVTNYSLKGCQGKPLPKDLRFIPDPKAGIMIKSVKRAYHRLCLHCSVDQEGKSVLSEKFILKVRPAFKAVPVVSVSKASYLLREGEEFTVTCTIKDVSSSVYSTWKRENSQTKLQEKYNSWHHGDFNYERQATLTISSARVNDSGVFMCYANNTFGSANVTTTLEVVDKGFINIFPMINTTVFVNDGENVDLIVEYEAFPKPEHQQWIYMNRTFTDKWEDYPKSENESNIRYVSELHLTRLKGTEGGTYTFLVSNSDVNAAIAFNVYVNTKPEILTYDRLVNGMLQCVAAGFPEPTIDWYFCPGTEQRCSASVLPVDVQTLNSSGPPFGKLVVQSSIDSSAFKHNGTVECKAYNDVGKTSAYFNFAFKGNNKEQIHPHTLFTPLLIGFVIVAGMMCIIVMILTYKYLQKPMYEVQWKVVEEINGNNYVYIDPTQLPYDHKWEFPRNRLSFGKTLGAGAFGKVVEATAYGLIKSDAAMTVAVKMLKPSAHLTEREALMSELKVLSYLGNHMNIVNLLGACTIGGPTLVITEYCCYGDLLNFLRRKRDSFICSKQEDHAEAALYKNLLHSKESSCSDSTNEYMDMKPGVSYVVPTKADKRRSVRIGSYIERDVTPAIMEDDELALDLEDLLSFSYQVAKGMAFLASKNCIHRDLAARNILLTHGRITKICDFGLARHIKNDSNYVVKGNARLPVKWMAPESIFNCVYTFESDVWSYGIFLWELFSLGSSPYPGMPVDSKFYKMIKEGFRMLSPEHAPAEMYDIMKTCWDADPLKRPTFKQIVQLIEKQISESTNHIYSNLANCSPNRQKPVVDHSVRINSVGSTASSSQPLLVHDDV
Chain of Mitogen-activated protein kinase 10 (Homo sapiens) (P53779 whole entry, the tested form may be a part): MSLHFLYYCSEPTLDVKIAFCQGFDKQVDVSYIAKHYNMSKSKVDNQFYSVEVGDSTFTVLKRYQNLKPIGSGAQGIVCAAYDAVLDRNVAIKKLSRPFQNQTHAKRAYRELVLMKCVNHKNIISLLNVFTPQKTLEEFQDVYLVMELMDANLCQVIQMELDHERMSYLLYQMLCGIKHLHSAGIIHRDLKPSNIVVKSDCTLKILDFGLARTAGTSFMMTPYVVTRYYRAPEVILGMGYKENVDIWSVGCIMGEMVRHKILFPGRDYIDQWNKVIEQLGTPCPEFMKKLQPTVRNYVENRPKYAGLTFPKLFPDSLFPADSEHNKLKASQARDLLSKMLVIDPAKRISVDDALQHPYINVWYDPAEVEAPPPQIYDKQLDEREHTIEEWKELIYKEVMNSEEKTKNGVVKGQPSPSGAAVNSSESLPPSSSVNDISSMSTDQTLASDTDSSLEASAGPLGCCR
Chain of Serine/threonine-protein kinase Chk2 (Homo sapiens) (O96017 whole entry, the tested form may be a part): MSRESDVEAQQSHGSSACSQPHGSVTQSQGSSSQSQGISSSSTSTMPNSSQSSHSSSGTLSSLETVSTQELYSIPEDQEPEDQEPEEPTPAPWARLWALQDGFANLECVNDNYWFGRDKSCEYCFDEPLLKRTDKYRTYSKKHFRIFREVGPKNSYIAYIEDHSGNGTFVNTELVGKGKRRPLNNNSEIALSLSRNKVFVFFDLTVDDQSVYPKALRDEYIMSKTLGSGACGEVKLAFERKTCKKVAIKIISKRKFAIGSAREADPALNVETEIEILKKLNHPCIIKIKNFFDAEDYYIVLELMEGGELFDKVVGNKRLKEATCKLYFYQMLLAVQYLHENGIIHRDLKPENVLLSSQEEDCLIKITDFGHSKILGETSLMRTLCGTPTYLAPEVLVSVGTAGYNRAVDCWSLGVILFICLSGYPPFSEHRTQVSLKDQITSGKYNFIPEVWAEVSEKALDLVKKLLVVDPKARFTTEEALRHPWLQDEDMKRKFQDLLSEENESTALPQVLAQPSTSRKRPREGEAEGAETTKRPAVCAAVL
Chain of Dual specificity mitogen-activated protein kinase kinase 6 (Homo sapiens) (P52564 whole entry, the tested form may be a part): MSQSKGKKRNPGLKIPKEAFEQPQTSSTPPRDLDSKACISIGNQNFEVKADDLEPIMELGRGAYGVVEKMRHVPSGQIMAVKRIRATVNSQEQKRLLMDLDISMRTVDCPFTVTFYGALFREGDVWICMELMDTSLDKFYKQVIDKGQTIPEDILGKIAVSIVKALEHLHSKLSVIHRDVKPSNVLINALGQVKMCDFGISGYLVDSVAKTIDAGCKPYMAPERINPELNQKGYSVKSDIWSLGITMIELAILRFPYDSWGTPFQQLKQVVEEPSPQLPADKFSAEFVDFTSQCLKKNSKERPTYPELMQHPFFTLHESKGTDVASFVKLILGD
Chain of Mitogen-activated protein kinase kinase kinase kinase 5 (Homo sapiens) (Q9Y4K4 whole entry, looked up, the tested form may be a part): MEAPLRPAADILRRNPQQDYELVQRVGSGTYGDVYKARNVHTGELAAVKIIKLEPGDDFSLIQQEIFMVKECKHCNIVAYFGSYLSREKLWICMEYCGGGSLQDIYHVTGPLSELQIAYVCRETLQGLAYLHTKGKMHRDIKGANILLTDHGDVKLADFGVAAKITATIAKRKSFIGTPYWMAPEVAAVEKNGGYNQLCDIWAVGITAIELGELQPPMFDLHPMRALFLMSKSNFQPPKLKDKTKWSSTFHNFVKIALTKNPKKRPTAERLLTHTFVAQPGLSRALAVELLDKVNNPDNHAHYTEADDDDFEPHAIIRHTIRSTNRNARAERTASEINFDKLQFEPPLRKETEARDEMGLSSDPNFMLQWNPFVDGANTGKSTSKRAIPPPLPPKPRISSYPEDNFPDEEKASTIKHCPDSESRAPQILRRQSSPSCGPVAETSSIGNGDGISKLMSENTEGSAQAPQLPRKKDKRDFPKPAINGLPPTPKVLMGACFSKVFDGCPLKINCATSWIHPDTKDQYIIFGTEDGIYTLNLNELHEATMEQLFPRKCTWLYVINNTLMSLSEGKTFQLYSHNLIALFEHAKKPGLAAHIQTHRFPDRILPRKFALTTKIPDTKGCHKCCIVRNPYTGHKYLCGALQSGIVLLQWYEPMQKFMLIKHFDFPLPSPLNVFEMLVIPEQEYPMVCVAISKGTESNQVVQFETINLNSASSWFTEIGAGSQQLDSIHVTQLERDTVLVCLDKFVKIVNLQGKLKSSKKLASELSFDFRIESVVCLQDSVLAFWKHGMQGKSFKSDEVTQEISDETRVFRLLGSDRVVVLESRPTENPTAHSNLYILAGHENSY
Chain of Mitogen-activated protein kinase 14 (Homo sapiens) (Q16539 whole entry, the tested form may be a part): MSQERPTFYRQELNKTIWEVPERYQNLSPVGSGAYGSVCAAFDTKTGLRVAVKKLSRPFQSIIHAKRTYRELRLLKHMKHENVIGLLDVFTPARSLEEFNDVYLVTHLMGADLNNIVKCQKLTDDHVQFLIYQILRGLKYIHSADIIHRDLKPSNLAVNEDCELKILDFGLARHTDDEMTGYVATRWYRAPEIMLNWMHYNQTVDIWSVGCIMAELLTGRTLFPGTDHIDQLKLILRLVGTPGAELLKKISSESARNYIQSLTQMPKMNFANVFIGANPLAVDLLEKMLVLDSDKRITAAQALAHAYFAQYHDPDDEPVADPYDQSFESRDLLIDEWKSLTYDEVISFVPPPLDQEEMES

SMILES	Activity [1]	Activity [2]	Activity [3]	Activity [4]	Activity [5]	Activity [6]	Activity [7]	Activity [8]	Activity [9]	Activity [10]	Activity [11]	Activity [12]	Activity [13]	Activity [14]	Activity [15]	Activity [16]	Activity [17]	Activity [18]	Activity [19]	Activity [20]	other results
CCC(=O)Nc1ccc(C(=O)Nc2ccc(Nc3ncc4c(n3)N(C)c3ccc(C)cc3C(=O)N4C)cc2)cc1	72%	95%	100%	100%	63%	100%	100%	0.45%	88%	88%	93%	92%	78%	68%	85%	100%	76%	100%	100%	97%	Activity [21]: 89%; Activity [22]: 71%; Activity [23]: 94%; Activity [24]: 98%; Activity [25]: 86%
C=CC(=O)Nc1ccc(C(=O)Nc2ccc(Nc3ncc4c(n3)N(C)c3ccc(C)cc3C(=O)N4C)cc2)cc1	83%	97%	94%	100%	100%	94%	100%	0%	92%	100%	88%	100%	89%	84%	84%	91%	73%	100%	98%	100%	Activity [21]: 100%; Activity [22]: 87%; Activity [23]: 83%; Activity [24]: 100%; Activity [25]: 100%
